# Data from ChEMBL document CHEMBL1135740, “Design, synthesis, and activity of a novel series of factor Xa inhibitors: optimization of arylamidine groups” (J Med Chem, 2002).
# Columns and labels:
# [1] = Plasma concentration after intravenous aministration at 1hr, (1 mg/kg, n=3); type: ADME, organism-based; conditions: rat
# Method in brief: (§1)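 Rats dosed intravenously at 1 mg/kg (n = 3). Plasma drug concentrations were measured at 30 min and at 1 h (60 min) and reported in µM.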
# [2] = Plasma concentration after intravenous aministration at 30 min. (1 mg/kg, n=3); type: ADME, organism-based; conditions: rat; method in brief: as §1
# Coagulation factor X = Coagulation factor X (Homo sapiens, UniProt P00742); test: Inhibitory constant against human coagulation factor Xa (fXa)
# Chain of Coagulation factor X (P00742 41-179 limits assumed): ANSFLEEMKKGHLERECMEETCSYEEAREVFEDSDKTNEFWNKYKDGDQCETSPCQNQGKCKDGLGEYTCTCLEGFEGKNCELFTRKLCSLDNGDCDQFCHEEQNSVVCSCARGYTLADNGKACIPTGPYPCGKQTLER
# Chain of Coagulation factor X (P00742 235-488 limits assumed): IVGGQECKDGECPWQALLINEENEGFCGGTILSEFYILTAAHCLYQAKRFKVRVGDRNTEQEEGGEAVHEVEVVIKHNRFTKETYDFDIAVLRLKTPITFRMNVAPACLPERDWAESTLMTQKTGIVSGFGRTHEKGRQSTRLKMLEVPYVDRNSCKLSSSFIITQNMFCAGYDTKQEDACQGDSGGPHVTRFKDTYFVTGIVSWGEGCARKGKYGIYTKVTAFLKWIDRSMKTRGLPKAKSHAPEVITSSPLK
# Prothrombin = Prothrombin (Homo sapiens, UniProt P00734); test: Inhibitory constant against human coagulation factor II (thrombin) for selectivity within coagulation cascade
# Serine protease 1 = target: T1, Serine protease 1 (Bos taurus, UniProt P00760); test: Inhibitory constant against bovine trypsin for general specificity against serine proteases
# T1 sequence (P00760 whole entry): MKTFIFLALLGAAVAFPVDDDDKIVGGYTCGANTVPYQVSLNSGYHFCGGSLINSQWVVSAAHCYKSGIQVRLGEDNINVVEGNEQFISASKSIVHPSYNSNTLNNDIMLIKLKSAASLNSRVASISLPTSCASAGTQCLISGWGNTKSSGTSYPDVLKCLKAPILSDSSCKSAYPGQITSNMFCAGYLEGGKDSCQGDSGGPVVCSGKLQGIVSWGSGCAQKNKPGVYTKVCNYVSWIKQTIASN
# [3] = Plasma concentration after oral aministration at 2 hr. (10 mg/kg); type: ADME, organism-based; conditions: rat
# Method in brief: (§2)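 Rats were dosed orally at 10 mg/kg. Plasma drug concentrations were measured at 1, 2 and 4 h and reported in µM.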
# [4] = Plasma concentration after oral aministration at 1 hr. (10 mg/kg); type: ADME, organism-based; conditions: rat; method in brief: as §2
# [5] = Plasma concentration after intravenous aministration at 60 min. (1 mg/kg, n=3); type: ADME, organism-based; conditions: rat; method in brief: as §1
# [6] = Plasma concentration after oral aministration at 4 hr. (10 mg/kg); type: ADME, organism-based; conditions: rat; method in brief: as §2
smiles,measurement,setting,value
N=C(N)c1ccc(O)c(Oc2cc(C(=O)O)cc(Oc3cccc(C4=NCCN4)c3)n2)c1,concentration at 1 h,[1],1.4 µM
same,concentration at 0.5 h,[2],3 µM
Cc1c(F)c(Oc2cccc(OC(C)C)c2)nc(Oc2cccc(C(=N)N)c2)c1F,Ki,Coagulation factor X,0.62 µM
same,Ki,Prothrombin,5.3 µM
same,Ki,Serine protease 1,2.9 µM
N=C(N)c1cccc(Oc2cc(C(=O)O)cc(Oc3cccc(C(=N)N)c3)n2)c1,concentration at 0.5 h,[2],0.8 µM
Cc1c(F)c(Oc2cccc(C(=N)N)c2)nc(Oc2cccc(C(=N)N)c2)c1F,concentration at 0.5 h,[2],0.1 µM
CN(C)C(=O)c1cccc(Oc2cc(C(=O)O)cc(Oc3cc(C(=N)N)ccc3O)n2)c1,Ki,Coagulation factor X,0.0031 µM
same,Ki,Prothrombin,0.49 µM
same,Ki,Serine protease 1,0.15 µM
Cc1cn(-c2cccc(Oc3cc(C(=O)O)cc(Oc4cc(C(=N)N)ccc4O)n3)c2)cn1,Ki,Coagulation factor X,0.013 µM
same,Ki,Prothrombin,0.65 µM
same,Ki,Serine protease 1,0.16 µM
Cc1c(F)c(Oc2cccc(C(=N)N)c2)nc(Oc2cccc(C(=O)N3CCCC3)c2)c1F,Ki,Coagulation factor X,0.22 µM
same,Ki,Prothrombin,> 5 µM
same,Ki,Serine protease 1,2.8 µM
N=C(N)c1cccc(Oc2cc(C(=O)O)cc(Oc3cc(C(=N)N)ccc3O)n2)c1,Ki,Coagulation factor X,0.006 µM
same,concentration at 0.5 h,[2],1.9 µM
same,Ki,Prothrombin,5.1 µM
same,Ki,Serine protease 1,0.52 µM
Cc1c(F)c(Oc2cccc(N(C)C)c2)nc(Oc2cc(C(=N)N)ccc2NS(C)(=O)=O)c1F,Ki,Coagulation factor X,5.5 µM
same,Ki,Prothrombin,> 5 µM
same,Ki,Serine protease 1,> 5 µM
Cc1c(F)c(Oc2cccc(C(=N)N)c2)nc(Oc2cccc(C(O)C(=O)N(C)C)c2)c1F (stereo not drawn),Ki,Coagulation factor X,2.2 µM
same,Ki,Prothrombin,> 5 µM
same,Ki,Serine protease 1,3.3 µM
CCOC(=O)c1cccc(Oc2nc(Oc3cccc(C(=N)N)c3)c(F)c(C)c2F)c1,Ki,Coagulation factor X,5.2 µM
same,Ki,Prothrombin,> 5 µM
same,Ki,Serine protease 1,> 5 µM
Cc1c(F)c(Oc2cccc(C(=N)N)c2)nc(Oc2cccc(C(=O)N3CCCCC3)c2)c1F,Ki,Coagulation factor X,0.82 µM
same,Ki,Prothrombin,> 5 µM
same,Ki,Serine protease 1,3 µM
CN1CCN=C1c1cccc(Oc2cc(C(=O)O)cc(Oc3cc(C(=N)N)ccc3O)n2)c1,concentration at 2 h,[3],0.2 µM
same,concentration at 0.5 h,[2],1.1 µM
same,concentration at 1 h,[4],1.4 µM
same,concentration at 1 h,[5],0.4 µM
same,concentration at 4 h,[6],0.1 µM
Cc1c(F)c(Oc2cccc(CCC(=O)N(C)C)c2)nc(Oc2cccc(C(=N)N)c2)c1F,Ki,Coagulation factor X,1.3 µM
same,Ki,Prothrombin,> 5 µM
same,Ki,Serine protease 1,4.9 µM
Cc1c(F)c(Oc2cccc(C(=N)N)c2)nc(Oc2ccc(Cl)c(N(C)C)c2)c1F,Ki,Coagulation factor X,0.5 µM
same,Ki,Prothrombin,5.3 µM
same,Ki,Serine protease 1,1 µM
